Calls of active or inactive are those of the source. The calls are words filed in the database; no cut-off is given here.
Tests used:
[1] = system: HeLa; assay: Cytotoxicity against human HeLa cells assessed as growth inhibition after 72 hrs by calcein AM staining-based fluoroscence assay; assay type: functional, cell-based
[2] = target: Cyclin-dependent kinase 5/CDK5 activator 1 (Homo sapiens, UniProt Q00535); assay: Inhibition of CDK5/p35 (unknown origin) using histone H1 as substrate; assay type: protein-complex assay
Cyclin-dependent kinase 5/CDK5 activator 1, sequence (Q00535 whole entry): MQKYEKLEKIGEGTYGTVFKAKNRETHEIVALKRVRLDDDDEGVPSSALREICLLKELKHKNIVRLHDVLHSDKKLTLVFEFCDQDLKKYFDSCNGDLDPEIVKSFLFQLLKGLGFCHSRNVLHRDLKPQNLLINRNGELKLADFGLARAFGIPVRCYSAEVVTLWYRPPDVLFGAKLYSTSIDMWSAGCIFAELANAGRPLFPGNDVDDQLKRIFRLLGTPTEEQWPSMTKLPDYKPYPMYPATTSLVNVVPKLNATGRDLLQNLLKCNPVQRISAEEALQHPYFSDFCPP
Cyclin-dependent kinase 5/CDK5 activator 1, sequence (Q15078 whole entry, further chain): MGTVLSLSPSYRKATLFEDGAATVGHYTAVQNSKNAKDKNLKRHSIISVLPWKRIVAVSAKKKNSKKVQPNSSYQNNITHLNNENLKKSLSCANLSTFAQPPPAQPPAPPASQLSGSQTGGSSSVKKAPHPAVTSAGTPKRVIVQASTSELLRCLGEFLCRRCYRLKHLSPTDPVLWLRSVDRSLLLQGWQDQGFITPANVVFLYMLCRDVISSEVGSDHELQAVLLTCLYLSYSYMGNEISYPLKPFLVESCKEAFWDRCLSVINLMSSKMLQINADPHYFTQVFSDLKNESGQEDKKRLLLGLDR
How it was run: (§1)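 CDK5/p35, CDK7/cyclin H/MAT1 and CDK9/cyclin T1 in 10 μL reactions with 0.05 μCi [γ-33P]ATP. CDK5 used 1 mg/mL histone H1 with 0.15 μM ATP. CDK7 and CDK9 used (YSPTSPS)2KK with 1.5 μM ATP. Stopped with H3PO4, spotted on P-81, washed. IC50 from dose-response curves.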

[3] = target: T1, Cyclin-dependent kinase 1 (Homo sapiens, UniProt P06493); assay: Inhibition of CDK1 in human G361 cells sensitized with nocodazole assessed as PP1alpha phosphorylation at Thr320 at 640 nM after 4 hrs by immunoblotting analysis; assay type: cell-based; conditions: G-361
T1 sequence (P06493 whole entry, looked up): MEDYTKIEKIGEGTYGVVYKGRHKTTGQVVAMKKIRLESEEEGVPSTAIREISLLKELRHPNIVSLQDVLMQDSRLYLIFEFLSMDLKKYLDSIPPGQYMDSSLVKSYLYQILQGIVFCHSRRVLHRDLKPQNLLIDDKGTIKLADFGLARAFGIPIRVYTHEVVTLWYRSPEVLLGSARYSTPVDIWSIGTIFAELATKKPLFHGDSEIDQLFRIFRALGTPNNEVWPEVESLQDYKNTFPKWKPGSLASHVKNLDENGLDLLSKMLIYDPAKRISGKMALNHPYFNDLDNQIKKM
How it was run: (§2)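 G361 cells arrested in mitosis with nocodazole, then dosed with compound. Lysates in Laemmli buffer were immunoblotted on nitrocellulose with antibodies to phospho-PP1α (T320) and phospho-NPM (T199). Peroxidase secondaries with ECL detection.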

[4] = system: G-361; assay: Cytotoxicity against human G361 cells assessed as growth inhibition after 72 hrs by calcein AM staining-based fluoroscence assay; assay type: functional, cell-based; conditions: G-361, 72 h
[5] = target: Cyclin-dependent kinase 7 (Homo sapiens) (UniProt P50613); assay: Inhibition of CDK7 in human G361 cells assessed as reduction of phosphorylation of CDK1 at T161 by immunoblotting analysis; assay type: cell-based; conditions: G-361
Cyclin-dependent kinase 7 (Homo sapiens), sequence (P50613 whole entry): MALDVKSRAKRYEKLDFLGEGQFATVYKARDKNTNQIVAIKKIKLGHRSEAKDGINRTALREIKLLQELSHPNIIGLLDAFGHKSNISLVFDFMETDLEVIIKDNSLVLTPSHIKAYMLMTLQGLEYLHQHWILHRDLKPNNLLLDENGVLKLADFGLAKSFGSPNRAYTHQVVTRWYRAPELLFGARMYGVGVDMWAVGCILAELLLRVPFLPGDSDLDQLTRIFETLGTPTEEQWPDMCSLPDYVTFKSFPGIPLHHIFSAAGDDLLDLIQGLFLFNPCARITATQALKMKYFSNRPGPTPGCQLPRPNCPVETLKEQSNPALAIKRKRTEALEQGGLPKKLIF
How it was run: (§3)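 Treated G361 cells harvested into Laemmli sample buffer. Proteins resolved by SDS-PAGE and blotted to nitrocellulose. Membranes blocked, probed overnight with specific primary antibodies, then peroxidase-conjugated secondaries. ECL detection by CCD camera. Actin served as loading control.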

[6] = system: G-361; assay: Induction of apoptosis in human G361 cells assessed as caspase 3/7 activation at 640 nM after 16 hrs by Ac-DEVD-AMC-based fluorimetry assay; assay type: functional, cell-based
[7] = system: G-361; assay: Induction of apoptosis in human G361 cells assessed as increase of activated caspase 3/7 level using Ac-DEVD-AMC as substrate at 20 to 1280 nM after 24 hrs by fluorimetry assay
[8] = system: G-361; assay: Induction of apoptosis in human G361 cells assessed as reduction of RNA polymerase 2 level at 640 nM after 16 hrs by immunoblotting analysis; assay type: functional, cell-based; how it was run: as §3
[9] = system: G-361; assay: Induction of apoptosis in human G361 cells assessed as dephosphorylation of RNA polymerase 2 at Ser5 at 640 nM up to 1 hr by immunoblotting analysis; assay type: functional, cell-based; how it was run: as §3
[10] = system: HOS; assay: Cytotoxicity against human HOS cells assessed as growth inhibition after 72 hrs by calcein AM staining-based fluoroscence assay; assay type: functional, cell-based
[11] = system: G-361; assay: Induction of apoptosis in human G361 cells assessed as decrease in Mcl-1 at 300 nM after 24 hrs by immunoblotting analysis; assay type: functional, cell-based; how it was run: as §3
[12] = system: G-361; assay: Induction of apoptosis in human G361 cells assessed as decrease in Mcl-1 at 640 nM up to 2 hrs by immunoblotting analysis; assay type: functional, cell-based; how it was run: as §3
[13] = target: T1, Cyclin-dependent kinase 1; assay: Inhibition of CDK1 in human G361 cells sensitized with nocodazole assessed as PP1alpha phosphorylation at Thr320 at 640 nM after 8 hrs by immunoblotting analysis; assay type: cell-based; conditions: G-361; how it was run: as §2
[14] = system: G-361; assay: Induction of apoptosis in human G361 cells assessed as dephosphorylation of retinoblastoma protein at Ser780 at 640 nM up to 1 hr by immunoblotting analysis; assay type: functional, cell-based; how it was run: as §3
[15] = target: Cyclin-dependent kinase 2/cyclin E1 (Homo sapiens, UniProt P24941); assay: Inhibition of human recombinant CDK2/Cyclin E expressed in baculovirus infected sf9 cells using histone H1 as substrate
[16] = target: Cyclin-dependent kinase 2/cyclin E1 (Homo sapiens) (UniProt P24864+P24941); assay: Ratio of roscovitine IC50 to compound IC50 for human recombinant CDK2/Cyclin E; assay type: protein-complex assay
[17] = system: G-361; assay: Induction of apoptosis in human G361 cells assessed as caspase 9 activation using Ac-DEHD-AMC as substrate at 300 nM after 24 hrs by fluorimetry assay; assay type: functional, cell-based; conditions: in the assay text read “Ac-LEHD-AMC” for “Ac-DEHD-AMC”
How it was run: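 G361 lysates were made in CHAPS extraction buffer, pH 7.4, clarified at 10000g, and protein-equalized. They were incubated 24 h with 100 μM Ac-LEHD-AMC in 100 mM HEPES pH 7.5, 0.5 mM EDTA, 20% glycerol, 5 mM DTT. AMC fluorescence read at 355/460 nm (ex/em).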

[18] = target: Cyclin-dependent kinase 2 (Homo sapiens) (UniProt P24941); assay: Inhibition of CDK2 in human G361 cells sensitized with nocodazole assessed as NPM phosphorylation at Thr199 at 640 nM after 4 hrs by immunoblotting analysis; assay type: cell-based; conditions: G-361; how it was run: as §2
[19] = target: Cyclin-dependent kinase 7 (Homo sapiens) (UniProt P50613); assay: Inhibition of CDK7 in human G361 cells assessed as reduction of phosphorylation of CDK2 at T160 by immunoblotting analysis; assay type: cell-based; conditions: G-361; how it was run: as §3
[20] = target: CDK7/Cyclin H/MNAT1 (Homo sapiens, UniProt P50613); assay: Inhibition of CDK7/Cyclin-H/MAT 1 (unknown origin) using (YSPTSPS)2KK peptide as substrate; assay type: protein-complex assay; how it was run: as §1
CDK7/Cyclin H/MNAT1, sequence (P51946 whole entry): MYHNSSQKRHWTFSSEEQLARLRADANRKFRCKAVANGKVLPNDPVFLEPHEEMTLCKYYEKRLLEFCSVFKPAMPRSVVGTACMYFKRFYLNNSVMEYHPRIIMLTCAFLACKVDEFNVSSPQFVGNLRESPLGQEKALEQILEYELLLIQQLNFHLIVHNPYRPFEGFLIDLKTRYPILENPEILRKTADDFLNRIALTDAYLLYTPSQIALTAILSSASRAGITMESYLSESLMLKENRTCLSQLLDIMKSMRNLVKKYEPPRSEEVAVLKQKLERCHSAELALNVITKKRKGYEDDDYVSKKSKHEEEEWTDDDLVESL
CDK7/Cyclin H/MNAT1, sequence (P50613 whole entry): as the sequence (P50613 whole entry) above
CDK7/Cyclin H/MNAT1, sequence (P51948 whole entry, further chain): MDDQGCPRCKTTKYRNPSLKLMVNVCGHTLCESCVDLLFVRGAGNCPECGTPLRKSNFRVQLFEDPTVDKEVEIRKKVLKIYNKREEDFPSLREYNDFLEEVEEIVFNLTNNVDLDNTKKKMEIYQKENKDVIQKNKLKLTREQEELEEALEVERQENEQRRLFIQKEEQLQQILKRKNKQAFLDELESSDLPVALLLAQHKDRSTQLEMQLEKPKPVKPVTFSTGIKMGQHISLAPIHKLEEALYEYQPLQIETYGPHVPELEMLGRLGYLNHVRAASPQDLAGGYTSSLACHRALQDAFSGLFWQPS

[21] = system: G-361; assay: Induction of apoptosis in human G361 cells assessed as induction of caspase-9 clevage at 300 nM after 24 hrs by immunoblotting analysis; assay type: functional, cell-based; how it was run: as §3
[22] = system: G-361; assay: Induction of apoptosis in human G361 cells assessed as decrease in Mcl-1 protein level at 300 nM after 24 hrs by immunoblotting analysis; assay type: functional, cell-based; how it was run: as §3
[23] = system: G-361; assay: Induction of apoptosis in human G361 cells assessed as reduction of retinoblastoma protein level at 640 nM after 16 hrs by immunoblotting analysis; assay type: functional, cell-based; how it was run: as §3
[24] = system: G-361; assay: Induction of apoptosis in human G361 cells assessed as increase of caspase 3/7 activation using Ac-DEVD-AMC as substrate at 20 to 1280 nM after 24 hrs by fluorimetry assay; assay type: functional, cell-based
[25] = target: Cyclin-dependent kinase 9 (Homo sapiens) (UniProt P50750); assay: Inhibition of CDK9-mediated RNA polymerase 2 phosphorylation at ser2 in human G361 cells at 300 nM after 24 hrs by immunoblotting analysis; assay type: cell-based; conditions: G-361; how it was run: as §3
Cyclin-dependent kinase 9 (Homo sapiens), sequence (P50750 whole entry): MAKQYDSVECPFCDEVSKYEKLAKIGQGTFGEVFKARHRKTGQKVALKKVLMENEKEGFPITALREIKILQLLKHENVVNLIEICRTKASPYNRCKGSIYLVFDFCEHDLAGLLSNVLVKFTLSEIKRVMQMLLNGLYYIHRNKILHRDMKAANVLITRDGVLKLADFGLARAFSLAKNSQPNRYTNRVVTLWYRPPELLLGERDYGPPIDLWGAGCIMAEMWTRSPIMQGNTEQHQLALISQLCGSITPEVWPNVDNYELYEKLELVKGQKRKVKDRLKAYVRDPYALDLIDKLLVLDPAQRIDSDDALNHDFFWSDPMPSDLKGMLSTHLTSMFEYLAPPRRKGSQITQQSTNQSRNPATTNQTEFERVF

[26] = system: G-361; assay: Induction of apoptosis in human G361 cells assessed as dephosphorylation of RNA polymerase 2 at Ser2 at 640 nM up to 1 hr by immunoblotting analysis; assay type: functional, cell-based; how it was run: as §3
[27] = system: MCF7; assay: Cytotoxicity against human MCF7 cells assessed as growth inhibition after 72 hrs by calcein AM staining-based fluoroscence assay; assay type: functional, cell-based; conditions: MCF7, 72 h
[28] = system: G-361; assay: Induction of apoptosis in human G361 cells assessed as caspase 3/7 activation using Ac-DEVD-AMC as substrate at 300 nM after 24 hrs by fluorimetry assay; assay type: functional, cell-based
[29] = system: G-361; assay: Induction of apoptosis in human G361 cells assessed as induction of caspase-7 clevage at 300 nM after 24 hrs by immunoblotting analysis; assay type: functional, cell-based; how it was run: as §3
[30] = system: G-361; assay: Induction of apoptosis in human G361 cells assessed as induction of PARP-1 clevage at 300 nM after 24 hrs by immunoblotting analysis; assay type: functional, cell-based; how it was run: as §3
[31] = system: HCT-116; assay: Cytotoxicity against human HCT116 cells assessed as growth inhibition after 72 hrs by calcein AM staining-based fluoroscence assay; assay type: functional, cell-based; conditions: HCT-116, 72 h
[32] = system: G-361; assay: Induction of apoptosis in human G361 cells assessed as induction of PARP-1 clevage at 640 nM after 16 hrs by immunoblotting analysis; assay type: functional, cell-based; how it was run: as §3
[33] = system: G-361; assay: Induction of apoptosis in human G361 cells assessed as increase in p53 after 24 hrs by immunoblotting analysis; assay type: functional, cell-based; how it was run: as §3
[34] = system: G-361; assay: Induction of apoptosis in human G361 cells assessed as decrease in Mcl-1 after 24 hrs by immunoblotting analysis; assay type: functional, cell-based; how it was run: as §3
[35] = target: CDK9/cyclin T1 (Homo sapiens, UniProt P50750); assay: Inhibition of CDK9/Cyclin T1 (unknown origin) using (YSPTSPS)2KK peptide as substrate; assay type: protein-complex assay; how it was run: as §1
CDK9/cyclin T1, sequence (O60563 whole entry): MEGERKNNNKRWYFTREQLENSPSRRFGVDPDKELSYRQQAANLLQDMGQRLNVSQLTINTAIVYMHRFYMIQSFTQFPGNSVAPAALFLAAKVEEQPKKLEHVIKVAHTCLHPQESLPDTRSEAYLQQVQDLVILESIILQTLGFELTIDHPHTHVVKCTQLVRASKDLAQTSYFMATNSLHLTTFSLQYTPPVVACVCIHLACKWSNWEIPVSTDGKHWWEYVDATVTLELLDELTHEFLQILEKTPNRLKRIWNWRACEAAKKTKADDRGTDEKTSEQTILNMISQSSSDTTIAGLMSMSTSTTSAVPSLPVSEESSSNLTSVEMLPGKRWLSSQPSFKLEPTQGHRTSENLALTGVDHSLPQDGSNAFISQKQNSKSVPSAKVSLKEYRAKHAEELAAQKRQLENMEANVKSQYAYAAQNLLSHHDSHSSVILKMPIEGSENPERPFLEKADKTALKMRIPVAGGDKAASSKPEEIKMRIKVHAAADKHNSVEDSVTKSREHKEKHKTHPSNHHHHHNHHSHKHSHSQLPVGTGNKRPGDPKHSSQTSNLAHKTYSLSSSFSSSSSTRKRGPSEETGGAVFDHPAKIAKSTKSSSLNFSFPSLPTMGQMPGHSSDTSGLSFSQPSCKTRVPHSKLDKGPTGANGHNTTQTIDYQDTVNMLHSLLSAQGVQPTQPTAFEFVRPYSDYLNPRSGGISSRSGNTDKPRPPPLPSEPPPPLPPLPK
CDK9/cyclin T1, sequence (P50750 whole entry): as the sequence (P50750 whole entry) above

[36] = system: K562; assay: Cytotoxicity against human K562 cells assessed as growth inhibition after 72 hrs by calcein AM staining-based fluoroscence assay; assay type: functional, cell-based; conditions: K562, 72 h
[37] = system: G-361; assay: Induction of apoptosis in human G361 cells assessed as induction of caspase-3 clevage at 300 nM after 24 hrs by immunoblotting analysis; assay type: functional, cell-based; how it was run: as §3
[38] = system: G-361; assay: Induction of apoptosis in human G361 cells assessed as induction of PARP-1 clevage at 80 nM after 24 hrs by immunoblotting analysis; assay type: functional, cell-based; how it was run: as §3
[39] = target: CDK2/CDK4 (Homo sapiens) (UniProt P11802+P24941); assay: Inhibition of CDK2/4-mediated retinoblastoma protein phosphorylation at ser780 in human G361 cells at 300 nM after 24 hrs by immunoblotting analysis; assay type: cell-based; conditions: G-361; how it was run: as §3
[40] = system: G-361; assay: Induction of apoptosis in human G361 cells assessed as dephosphorylation of retinoblastoma protein at Ser612 at 640 nM up to 1 hr by immunoblotting analysis; assay type: functional, cell-based; how it was run: as §3

For `NC1CCC(Nc2nc(NCc3ccc(-c4ccccc4O)nc3)c3ncn(C4CCCC4)c3n2)CC1` (stereo not drawn), the IC50 [1] was 0.016 µM, the IC50 [2] was 0.0187 µM and the inhibition [3] was “Active”. The IC50 [4] was 0.024 µM, the inhibition [5] was “Active” and the Activity [6] was “Active”. For the same compound, the Activity [7] was “Active”, the Activity [8] was “Active” and the Activity [9] was “Active”. The IC50 [10] was 0.014 µM, the Activity [11] was “Active” and the Activity [12] was “Active”. The inhibition [13] was “Active”, the Activity [14] was “Active” and the IC50 [15] was 0.0071 µM. For the same compound, the Ratio IC50 [16] was 20, the Activity [17] was “Active” and the inhibition [18] was “Active”. The inhibition [19] was “Active”, the IC50 [20] was 0.306 µM and the Activity [21] was “Active”. For the same compound, the Activity [22] was “Active”, the Activity [23] was “Active” and the Activity [24] was “Active”. For the same compound, the “Inhibition of RNA polymerase II Ser2 phosphorylation (qualitative)” value [25] was “Active”, the Activity [26] was “Active” and the IC50 [27] was 0.018 µM. The Activity [28] was “Active”, the Activity [29] was “Active” and the Activity [30] was “Active”. The IC50 [31] was 0.035 µM, the Activity [32] was “Active” and the Activity [33] was “Dose-dependent effect”. The Activity [34] was “Dose-dependent effect”, the IC50 [35] was 0.0109 µM and the IC50 [36] was 0.016 µM. The Activity [37] was “Active”, the Activity [38] was “Active” and the inhibition [39] was “Active”. The Activity [40] was “Active”.

In the case of `NC1CCC(Nc2nc(NCc3ccc(-c4ccoc4)nc3)c3ncn(C4CCCC4)c3n2)CC1` (stereo not drawn), the IC50 [1] is reported as 0.015 µM, the IC50 [4] is reported as 0.097 µM and the IC50 [10] is reported as 0.024 µM. For the same compound, the Activity [11] was “Active”, the IC50 [15] was 0.008 µM and the Ratio IC50 [16] was 20. The Activity [17] was “Active”, the Activity [21] was “Active” and the Activity [22] was “Active”. For the same compound, the “Inhibition of RNA polymerase II Ser2 phosphorylation (qualitative)” value [25] was “Active”, the IC50 [27] was 0.032 µM and the Activity [28] was “Active”. For the same compound, the Activity [29] was “Active”, the Activity [30] was “Active” and the IC50 [31] was 0.046 µM. The IC50 [36] was 0.056 µM, the Activity [37] was “Active” and the inhibition [39] was “Active”.

— ChEMBL document CHEMBL2401709 (J Med Chem, 2013)
